The labels stand for the following.
B1: tRNA (parent)
chain: GUUCCGUUGGCGUAAUGGUAACGCGUCUCCCUCCUAAGGAGAAGACUGCGGGUUCGAGUCCCGUACGGAACG

Fewer inactive variants are shown than the library holds.

The data set covers variants of B1. As to the kind of experiment: yeast fitness relative to wild type (ratio to wild type); higher = fitter; tRNA-Arg(CCU), competitive growth, 37 C, YPD. Put shortly:
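Variants of the tRNA-Arg(CCU) gene, chemically synthesised with a 3% per-site mutation rate at 69 sites, were placed at the native genomic locus in Saccharomyces cerevisiae. The pooled strains were competed in YPD at 37°C for 24 hours in six parallel replicates. Gene amplicons from the start population and from each end population were read by 100-nucleotide paired-end sequencing. Darwinian fitness relative to wild type came from changes in genotype frequencies; genotypes needed ≥ 100 starting reads, and estimates < 0.5 were set to 0.5.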
As for A14G A20U A40G U54C, the yeast fitness was at most 0.5. Then G12A C24G U35A A40U G41A A42C, with at most 0.5; and G23A C33G G50A, with 0.53; and C4G G17A A43G, with at most 0.5.

On to U16C A37G C61G A69G, for which the yeast fitness stood at 0.687. To G6A C24U C61G C66U A69U belongs 0.568; to C27U C62U A70C, 0.756. Then G51A C62G C66U, with at most 0.5; and G9A G48C A70C, with 1.08. To G12A C24U C29A belongs at most 0.5; to U3A G18C U28A, at most 0.5.

Regarding G6A A36U C66U G67A, the yeast fitness is at most 0.5. Then C22U U47C G52A, with at most 0.5; and U28C G51A C55U C66G, with 0.553; and U13G A20U, with 1.03. Take U19C C31U G58A: the yeast fitness was determined as 0.715.

Turning to C11A A15G C61U A65U, the yeast fitness is at most 0.5. As for U35G A45C G56C, the yeast fitness was at most 0.5. To C5A A43C A65U belongs at most 0.5; to C62G C66U, 0.652. To G10A U35A A37G A43U A45C belongs at most 0.5. To U28A U32G A65U belongs at most 0.5; to U19A A20G C49U U59C C62G, at most 0.5; to U8A G10C G12C C34G G67U, at most 0.5. As for C4A C22G C49A C55U C66A A69C, the yeast fitness was at most 0.5. For the variant U16G A37U, the yeast fitness amounted to 0.618.

As to A45C G48A C55A, the yeast fitness stood at 0.544.

Regarding U26A A43C A45U C55U A65C, the yeast fitness was at most 0.5. Then C4A A15C A20C, with at most 0.5; and G18C A37C, with 0.641. To A15C G52A belongs 0.712. To C11A C49U belongs 0.658.

In the case of C55U G63A A70U, the yeast fitness was determined as 0.551. As to C11G A15G U28G C29U C33G C46G A57C, the yeast fitness was at most 0.5. U16C A65G: the yeast fitness worked out at 0.95. For G9A C46G C49U A69C, the yeast fitness stood at 0.709. Then U2A C11G C27G U54A C66U, with at most 0.5; and U8C U59A A70G, with 0.556. Then U32A U35A, with 0.619; and U2C U28A A70G, with at most 0.5. Then U8G A14G U26A C62U, with 0.578; and U2A C11U G23C C27A G50U, with at most 0.5. On to U8G C22G G25A G68A, for which the yeast fitness is at most 0.5.

With C24A C55G C60A, the yeast fitness is at most 0.5. To C5U A43U G56C G68U belongs 0.635; to G9A C34G, 0.588. Then A15U U28A C33G A65G, with at most 0.5; and C11A C49G A69U, with 0.585; and G10C C34A A40G A69U, with 0.552. To U13A C24A G51A C61A A69U belongs at most 0.5; to U2C A14G C22A C27A C29U A42C, at most 0.5; to G41A A43C, 0.843.

With C4A C5G U54A C62U, the yeast fitness was 0.536. Then U13C C31U A57G C60U U64A C66A A69C, with at most 0.5. To C33G C34G U35C C46U belongs at most 0.5; to G9A G39A G63C, 0.556.

As to C5U C22A C62G, the yeast fitness was found to be 0.546. Then U3C A21G A43U A65C G68C, with at most 0.5; and C11U A20G, with 0.957; and U3A G38A G48A, with 0.54. To A37U G51A U53G U54C belongs at most 0.5. To G10A U19A G41C C66U belongs 0.617. As to C11U G25A A70C, the yeast fitness was found to be 0.892. Then U13C G38A, with 0.708. For the variant G25A C66U, the yeast fitness worked out at 0.902. To C33G G63U U64G belongs 0.665; to A14U C34G A37C, at most 0.5. As for A43U A70C, the yeast fitness turned out to be 0.898.

As for C31G C34U A40C G63C, the yeast fitness is at most 0.5.

C11A A20U U47C: the yeast fitness is at most 0.5. Then C27G C46G U53G G58C C61A, with at most 0.5.

Regarding G9A C22U C61U A70C, the yeast fitness was at most 0.5. To C24G C27G C60U belongs 0.8; to U7A G38A, 0.695. Then C30U U32A A36U A37U C62U G63A, with at most 0.5; and C11U C22G A57G, with 0.586; and A14U C29U A37U A69U, with at most 0.5. Then A15U A42C U47A G63C A69C, with at most 0.5.

In the case of C22G G25A G50U, the yeast fitness was found to be 0.593. For the variant C31G A45C C49A A70G, the yeast fitness is at most 0.5. Take U19A G39C G63C: the yeast fitness was at most 0.5. To U35C G56A belongs 0.735; to C4A G48A, 0.964; to A40U A42U C49G G51A C66A G68C, at most 0.5. To G10A C24A C33U A57U U59G belongs at most 0.5; to A45C U47A U53C, at most 0.5. On to U3A G58C C60U C66G, for which the yeast fitness was at most 0.5.

For the variant C4G U35A C61A, the yeast fitness is at most 0.5.

Consider A14C U16C, for which the yeast fitness stood at 0.724. Then C11G C22A C31A A40G, with at most 0.5.

As for C4G C11G C22U C46U, the yeast fitness was at most 0.5. Regarding U8C U59G, the yeast fitness worked out at 0.901. To A42U A43U belongs 1.01; to U3C A15U C34U A43G C49U, at most 0.5; to G10A A15G A42C G50C, at most 0.5. To U16C C34U C49G belongs at most 0.5. To U3C C22U C31U belongs 0.691. Consider U3A G12A U19A, for which the yeast fitness stood at 0.763. Then C30A A43U C55G G63C G67C, with at most 0.5; and U3A A20C U32A A70G, with at most 0.5. To A40C C46U belongs 0.875; to C46U C55U A69U, 0.76.

C55U C60U: the yeast fitness was found to be 0.584. Then A21G C31G A69C, with 0.755; and C24U C27A U53A C66U, with at most 0.5; and U13G G44C, with 0.774. In the case of A15C C34U A57C, the yeast fitness is 0.603. Then G9C A15U, with 0.603; and A20G G44C, with 0.929; and C4A C34G C62A C66U, with at most 0.5. As to U8A U16A C27G U59C C61U, the yeast fitness was at most 0.5. To C11G C29U C30U belongs at most 0.5; to C24A C34U G52A, at most 0.5.

For the variant U32A U35A A42U, the yeast fitness was at most 0.5. C29U U47A A65C: the yeast fitness is at most 0.5. To G12C U26A C33A C34G belongs 0.55; to C4U C11G C22G C55G G63C, at most 0.5; to C27A C62A, 0.699. To U3C C24G C33G C66U belongs at most 0.5; to C29U A42C, 0.676; to G6C G18A, 0.729.

On to G23A C27U A69G, for which the yeast fitness was at most 0.5. To G18A A20C C34U A36U G39C A70U belongs at most 0.5; to A15G C55U U59C A65C, at most 0.5; to U2C U54C C62U, 0.571. Consider A14G G25A C30A A42C, for which the yeast fitness was at most 0.5. Then C11U A20U G38A G51A U54A, with 0.527. Take G51A A57C U59C: the yeast fitness was at most 0.5. To A36U A40U G44C C60U belongs at most 0.5.

As to C24U C30U C34U G52A, the yeast fitness was at most 0.5. To C30U U47A G67C G68A belongs at most 0.5; to A21C C27G U28A C29U C34U A57G G58C, at most 0.5. To G17C G38C G52C belongs at most 0.5; to C4U C22U C33U A42C, 0.668. C29A C61U: the yeast fitness came out at 0.647. Turning to A15C G23C U64C A65G, the yeast fitness is at most 0.5. Then U28A A37U, with 0.73. To G10A C30U C33G belongs 0.538; to A36G A65C G68C, at most 0.5; to G6A U8A A42U, at most 0.5. Then U16A A21C G58A, with at most 0.5; and C24G C27G A36U G38C C60G C66A, with at most 0.5; and C5G A36G A45G G51C C61A, with at most 0.5. Turning to U26C C29A C30A A45U, the yeast fitness was found to be 0.582. To U3C C5G G67U belongs 0.542; to C11G G12C A43U G44A, 0.612.

A14U C33G A42C C49U C55G: the yeast fitness was at most 0.5.

C5A A40U G48C G63A: the yeast fitness was at most 0.5. Then U2C U35G A40C C62G C66G, with at most 0.5; and C22G C29G G56A, with 0.575; and G58C G68C, with 0.937. To G44A A57C belongs 0.654; to U16C G38C A65U C66U, 0.569; to C24A G38C G48A, at most 0.5. Then G9A C22U C60G A65C, with 0.648; and U3G G44C U54A, with at most 0.5. As to C4U C29U C31U U59C, the yeast fitness was at most 0.5. Then C5G U7C U54A G63A, with at most 0.5; and U7C A14C A21C C46A, with at most 0.5. Then U47A C55G C61U, with 0.522; and U2C C27G A43U A45U A69U, with at most 0.5. Turning to G39A A65G, the yeast fitness came to 0.985. To U3A A14C C46U belongs at most 0.5.

In the case of C29A A42U C46A G63A, the yeast fitness was at most 0.5. Then U2A C24A C30U, with at most 0.5. Then U3G C4G G6C C29A A36C G52C G56A, with at most 0.5. To A40C C55U C60G C62A belongs 0.546.

For the origin of these results see the RNAGym collection of RNA variant scans (doi:10.1126/science.aae0568).
